Results: ChEMBL document CHEMBL4257546, “Discovery of new FXR agonists based on 6-ECDCA binding properties by virtual screening and molecular docking” (Medchemcomm, 2018)
The source made the active and inactive calls.

Columns and labels:
[1] = biological target: T1, Bile acid receptor (Homo sapiens) (UniProt Q96RI1); assay: Transactivation of full-length FXR (unknown origin) expressed in HEK293 cells at 100 uM after 18 hrs by dual-glo luciferase reporter gene assay relative to CDCA; format: cell-based
T1 sequence (whole entry): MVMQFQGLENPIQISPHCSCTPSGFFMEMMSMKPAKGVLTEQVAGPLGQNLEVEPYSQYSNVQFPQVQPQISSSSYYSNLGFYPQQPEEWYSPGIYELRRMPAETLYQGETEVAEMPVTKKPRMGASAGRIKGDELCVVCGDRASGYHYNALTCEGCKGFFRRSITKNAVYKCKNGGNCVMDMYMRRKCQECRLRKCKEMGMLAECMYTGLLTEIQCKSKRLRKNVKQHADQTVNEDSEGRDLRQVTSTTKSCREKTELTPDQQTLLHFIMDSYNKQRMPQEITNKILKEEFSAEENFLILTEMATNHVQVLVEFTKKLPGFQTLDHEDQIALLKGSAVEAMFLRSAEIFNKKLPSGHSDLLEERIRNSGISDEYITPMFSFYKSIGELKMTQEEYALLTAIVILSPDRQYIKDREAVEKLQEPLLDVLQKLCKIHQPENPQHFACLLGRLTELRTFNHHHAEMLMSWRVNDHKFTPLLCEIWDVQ
Outline: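 HEK293 cells co-transfected by calcium phosphate with full-length FXR expression plasmid, FXRE-driven firefly luciferase reporter and Renilla normalization vector. Compound added at 100 μM 6 h after transfection; dual luciferase read 18 h later. Firefly normalized to Renilla, expressed as fold activation over untreated cells, then as percent of maximal fold induction by CDCA. At least two separate experiments, triplicate assays.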

[2] = test system: HEK293; assay: Effect on renilla luciferase expression in HEK293 cells at 100 uM after 18 hrs by dual-glo luciferase reporter gene assay; format: ADME, cell-based; details: human, hek293, 18 h
Outline: (§1)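 HEK293 in DMEM with 10% FBS, 37 °C, 5% CO2; calcium phosphate co-transfection in serum-free medium with TK-FXRE-luc reporter (50 ng), Renilla vector (20 ng) and full-length FXR plasmid (30 ng) per well. Compounds added 6 h post-transfection, cells harvested 18 h later; Renilla luminescence (Dual-Glo) monitored as the cell-status control over 0.1–250 μM.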

[3] = biological target: T2, Bile acid receptor (Homo sapiens, UniProt Q96RI1); assay: Transactivation of full-length FXR (unknown origin) expressed in HEK293 cells after 18 hrs by dual-glo luciferase reporter gene assay; format: cell-based
T2 sequence (Q96RI1 whole entry): T1 sequence (whole entry)

[4] = test system: HEK293; assay: Cytotoxicity against HEK293 cells assessed as effect on renilla luciferase expression at 0.1 to 250 uM after 18 hrs by dual-glo luciferase reporter gene expression; format: cell-based; details: human, hek293, 18 h; outline: as §1

| SMILES | Activity [1] | Efficacy [1] [%] | EC50 [3] [µM] | Activity [2] | Activity [4] |
| --- | --- | --- | --- | --- | --- |
| Cc1nn(-c2ccccc2)c(N)c1C(O)(CC(=O)C(F)(F)F)C(F)(F)F (stereo unspecified) | inactive | – | – | Non-Toxic | – |
| O=C(Nc1ccccc1)Nc1ccccc1NS(=O)(=O)c1ccccc1 | inactive | – | – | Non-Toxic | – |
| Cc1cc(/N=N/Cc2ccccc2)nc(NS(=O)(=O)c2ccccc2Cl)n1 | inactive | – | – | Non-Toxic | – |
| Cc1cc(CNC(=O)c2ccccc2SC2CCS(=O)(=O)C2)ccc1F (stereo unspecified) | inactive | – | – | Non-Toxic | – |
| Cc1ccc([N+](=O)[O-])cc1NCC(=O)Nc1cc(C(F)(F)F)ccc1-n1cncn1 | inactive | – | – | Non-Toxic | – |
| NC(=O)CSc1ccccc1NC(=O)Nc1ccc(Cl)c(Cl)c1 | inactive | – | – | Non-Toxic | – |
| Nc1nc(CSc2nnnn2Cc2ccccc2)nc(Nc2ccccc2)n1 | inactive | – | – | Non-Toxic | – |
| O=C(CN(Cc1ccc2c(c1)OCO2)C1CCCC1)Nc1cccc2ccccc12 | inactive | – | – | Non-Toxic | – |
| COC(=O)/C=C/c1ccc(OCC(=O)NC2c3ccccc3-c3ccccc32)c(OC)c1 | inactive | – | – | Non-Toxic | – |
| O=C(Nc1ccc(N2CCOCC2)cc1)c1ccccc1SC1CCS(=O)(=O)C1 (stereo unspecified) | inactive | – | – | Non-Toxic | – |
| O=C(COc1ccccc1Cl)NNC(=O)c1cccc(NS(=O)(=O)c2ccc3c(c2)OCCCO3)c1 | inactive | – | – | Non-Toxic | – |
| O=C(O)c1ccccc1-c1ccccc1C(=O)N1CCN(Cc2ccc3c(c2)OCO3)CC1 | – | 55.1 | 5.99 | Non-Toxic | Non-Toxic |
| O=C(CN1CC(C(=O)N2CCCCC2)Oc2ccccc21)NC(=O)NCc1ccco1 (stereo unspecified) | inactive | – | – | Non-Toxic | – |
| COc1cc([N+](=O)[O-])ccc1NC(=O)CNc1ccccc1N1CCCC1=O | – | 120 | 4.33 | Non-Toxic | Non-Toxic |
| CNC(=O)C1CN(CC(=O)Nc2cc(C)c(Cl)cc2OC)c2ccccc2O1 (stereo unspecified) | inactive | – | – | Non-Toxic | – |
| CN(Cc1ccc(N2CCCCC2)cc1)C(=O)c1n[nH]c(=O)c2ccccc12 | – | 60.3 | 14.4 | Non-Toxic | Non-Toxic |

Continued, in another order:

| Activity [1] | Efficacy [1] [%] | EC50 [3] [µM] | SMILES | Activity [2] | Activity [4] |
| --- | --- | --- | --- | --- | --- |
| inactive | – | – | CC(NS(=O)(=O)c1ccccc1F)C(=O)Cc1nc2ccccc2[nH]1 (stereo unspecified) | Non-Toxic | – |
| inactive | – | – | NC(=O)CSc1ccccc1NCC(=O)Nc1ccc(Cl)cc1Cl | Non-Toxic | – |
| inactive | – | – | COc1ccc(Nc2ccc(NC(=O)c3ccccc3NS(=O)(=O)c3cc(C)ccc3C)cc2)cc1 | Non-Toxic | – |
| inactive | – | – | CCOC(=O)CC(c1ccc(F)cc1)C1CCN(C(=O)c2ccc([N+](=O)[O-])o2)CC1 (stereo unspecified) | Non-Toxic | – |
| inactive | – | – | CC1(CSc2cccc(C(=O)NCc3cccs3)c2)NC(=O)NC1=O (stereo unspecified) | Non-Toxic | – |
| inactive | – | – | COc1ccc(CN(C)C(=O)c2c[nH]c3ccccc23)cc1F | Non-Toxic | – |
| inactive | – | – | CC(Sc1nnc(C2CCCC2)[nH]1)C(=O)Nc1sccc1C(N)=O (stereo unspecified) | Non-Toxic | – |
| inactive | – | – | CS(=O)(=O)N1CCC(NC(=O)CC(NC(N)=O)c2ccccc2F)CC1 (stereo unspecified) | Non-Toxic | – |
| inactive | – | – | CCn1c(CNc2ccc(Cl)cc2)nnc1SCC(=O)NNC(=O)c1ccc(Cl)cc1 | Non-Toxic | – |
